Assay [1] has as its system HL-60. In words: Induction of cell death in human HL60 cells assessed as reduction in cell viability at 2 uM incubated for 6 hrs after pre-treatment with caspase inhibitor Z-Asp-CH2-DCB for 1 hr by WST8 dye based assay. The assay is classed as functional. Background: Tetrazolium assays rely on reduction of a dye to a coloured formazan, in cell work by metabolically active cells.

For a further assay, the system named is Escherichia coli. The assay is described as follows: Antibacterial activity against Escherichia coli NBRC 3301 after 17 hrs by broth microdilution method. The assay is classed as functional. The note with it: NBRC 3301, 17 h. The essentials:
(§1)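 Broth microdilution run to CLSI standard methods. MIC taken as the lowest concentration inhibiting growth. Ampicillin and chloramphenicol served as positive controls. Compounds were tested up to 128 µg/mL.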

The test system of assay [2] is Bacillus subtilis. The assay is described as follows: Antibacterial activity against Bacillus subtilis NBRC 3134 after 18 hrs by broth microdilution method. The assay is classed as functional. The note with it: NBRC 3134, 18 h. A digest of the protocol:
as §1
Background: In broth dilution the organism is exposed to a series of concentrations in liquid medium.

The test system of assay [3] is Bacillus subtilis. The assay is described as follows: Bactericidal activity against Bacillus subtilis NBRC 3134 incubated for 18 hrs followed by inoculums transfer to MHA plate and further incubated for 24 hrs. The assay is classed as functional. A digest of the protocol: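 MBC determined per CLSI methods following broth microdilution MIC testing. Ampicillin and chloramphenicol served as positive controls.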

For a further assay, the system named is A549. The assay is described as follows: Cytotoxicity against human A549 cells assessed as reduction in cell viability incubated for 48 hrs by WST8 dye based assay. The assay is classed as functional. The note with it: A549, 48 h. A digest of the protocol:
(§2)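 Adherent human cancer lines (A549 lung, HCT116 colon, HeLa cervix, TE8 esophageal squamous) exposed to a range of concentrations for 48 h. Viability read by WST-8. IC50 taken as 50% inhibition of viability, mean ± SD of triplicate experiments. SN-38 served as positive control. Tested up to 100 μM.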

The subject of a further assay is HCT-116. The assay is described as follows: Cytotoxicity against human HCT116 cells assessed as reduction in cell viability incubated for 48 hrs by WST8 dye based assay. The assay is classed as functional. The note with it: HCT-116, 48 h. A digest of the protocol: as §2
The test system of a further assay is HeLa. In words: Cytotoxicity against human HeLa cells assessed as reduction in cell viability incubated for 48 hrs by WST8 dye based assay. The assay is classed as functional. A digest of the protocol:
as §2

For the next assay, the system named is TE-8. In words: Cytotoxicity against human TE8 cells assessed as reduction in cell viability incubated for 48 hrs by WST8 dye based assay. The assay is classed as functional. Conditions: TE-8, 48 h. The essentials: as §2
Assay [4] relates to HL-60. In words: Cytotoxicity against human HL60 cells assessed as reduction in cell viability incubated for 48 hrs by WST8 dye based assay. The assay is classed as functional. The note with it: HL-60, 48 h. The essentials:
(§3)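 Suspension leukemia lines (HL-60 promyelocytic, Jurkat T-ALL) exposed to a range of concentrations for 48 h. Viability read by WST-8. IC50 is the concentration giving 50% loss of viability, mean ± SD of triplicates. SN-38 served as positive control.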

The subject of the next assay is Jurkat. In words: Cytotoxicity against human Jurkat cells assessed as reduction in cell viability incubated for 48 hrs by WST8 dye based assay. The assay is classed as functional. The essentials:
as §3

The test system of the next assay is HEK293. In words: Cytotoxicity against human HEK293 cells assessed as reduction in cell viability incubated for 48 hrs by WST8 dye based assay. Conditions: HEK293, 48 h. A digest of the protocol: (§4)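 Adherent non-cancer cells (HEK293, Ad5-transformed embryonic kidney; MRC-5, normal diploid fibroblast) treated with graded concentrations for 48 h. WST-8 viability read-out. IC50 reported as mean ± SD of triplicate experiments. SN-38 served as positive control. Tested up to 50 μM.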

Another assay relates to MRC5. In words: Cytotoxicity against human MRC5 cells assessed as reduction in cell viability incubated for 48 hrs by WST8 dye based assay. Conditions: MRC5, 48 h. The essentials: as §4
Assay [5] deals with HL-60. The assay is described as follows: Induction of DNA fragmentation in human HL60 cells at 0.5 to 5 uM after 6 hrs by […] staining-based agarose gel electrophoresis. The assay is classed as functional, cell-based.

Structures are written as SMILES. In brackets after ≈: the same amount, converted by molar mass. Activity calls are given as the source filed them. No cut-off for these calls is given here.

These results are taken from ChEMBL document CHEMBL4390685, “Synthesis, antibacterial and cytotoxic evaluation of flavipucine and its derivatives” (Bioorg Med Chem Lett, 2019).

As usually defined, the MIC is the lowest concentration found to suppress growth. For orientation: MBC means the lowest tested concentration that kills the bacteria rather than only halting them. A high value points to weaker bactericidal potency. By IC50 is commonly meant the midpoint of a concentration-inhibition curve.

For the compound `CC1=CC(=O)C2(OC2C(=O)CC(C)C)C(=O)N1` (racemic), the result with HL-60 [1] was Active. Further, the MIC was greater than 128 µg/mL in the assay on Escherichia coli and 8 µg/mL (≈ 33.7 µM) against Bacillus subtilis [2]. For the same compound, the MBC in the assay with Bacillus subtilis [3] was 8 µg/mL (≈ 33.7 µM). Further, the IC50 is 32.1 µM with A549; 30.4 µM with HCT-116; 40.5 µM in the assay on HeLa; 21.6 µM with TE-8; 1.8 µM in the assay on HL-60 [4]; 8 µM with Jurkat. Moreover, the IC50 worked out at 35.9 µM in the assay on HEK293 and 33.2 µM in the assay with MRC5. Also, in the assay with HL-60 [5], the outcome was inactive.
With `CC(C)C[C@]1(O)NC(=O)[C@]2(OC(Cc3ccccc3)=CC2=O)[C@H]1O` (racemic), the minimum inhibitory concentration (MIC) with Escherichia coli and with Bacillus subtilis [2] was greater than 128 µg/mL each time. The compound further came in with an MBC with Bacillus subtilis [3] greater than 128 µg/mL. Further, the IC50 in the assay with A549 is greater than 100 µM; in the assay with HCT-116 it was greater than 100 µM; in the assay on HeLa, greater than 100 µM; in the assay with TE-8 it was greater than 100 µM; in the assay with HL-60 [4], 28 µM; with Jurkat it was greater than 50 µM. The IC50 in the assay with HEK293 and in the assay with MRC5 was greater than 50 µM each time.
The compound `CC1=CC(=O)[C@]2(O[C@@H]2C(=O)CC(C)C)C(=O)N1` returned an MIC with Bacillus subtilis [2] of 8 µg/mL (≈ 33.7 µM). Besides, the MBC in the assay on Bacillus subtilis [3] came to 8 µg/mL (≈ 33.7 µM). Also, the IC50 with HL-60 [4] was 1.7 µM.
`CCc1c2c(nc3ccc(O)cc13)-c1cc3c(c(=O)n1C2)COC(=O)[C@]3(O)CC` [7-ETHYL-10-HYDROXYCAMPTOTHECIN]: the IC50 in the assay with A549 is 6.6 µM; with HCT-116, less than 1 µM; in the assay with HeLa it was 13.1 µM; with TE-8, less than 1 µM; in the assay on HL-60 [4], 2.4 µM; in the assay on Jurkat, less than 1 µM. Moreover, the IC50 in the assay with HEK293 was less than 1 µM; in the assay on MRC5, 15.3 µM.
`CC1(C)S[C@@H]2[C@H](NC(=O)[C@H](N)c3ccccc3)C(=O)N2[C@H]1C(=O)O` [AMPICILLIN]: the MIC in the assay with Escherichia coli is 4 µg/mL (≈ 11.4 µM); in the assay on Bacillus subtilis [2], less than 0.5 µg/mL. Further, the MBC in the assay on Bacillus subtilis [3] was less than 0.5 µg/mL.
With `CC(C)C[C@@]12NC(=O)[C@]3(O)C(=O)C[C@@](C)(O[C@@H]31)O2` (racemic), the MIC against Escherichia coli and in the assay on Bacillus subtilis [2] was greater than 128 µg/mL throughout. The compound also had an MBC against Bacillus subtilis [3] greater than 128 µg/mL. Further, the IC50 with A549 is greater than 100 µM; with HCT-116 it was greater than 100 µM; in the assay with HeLa, greater than 100 µM; in the assay on TE-8, greater than 100 µM; in the assay with HL-60 [4] it was 37.7 µM; in the assay with Jurkat, greater than 50 µM. For the same compound, the IC50 in the assay on HEK293 and with MRC5 was greater than 50 µM each time.
In the case of `CC1=CC(=O)[C@@]2(O[C@H]2C(=O)CC(C)C)C(=O)N1`, the MIC in the assay with Bacillus subtilis [2] amounted to 8 µg/mL (≈ 33.7 µM). The same compound returned an MBC in the assay with Bacillus subtilis [3] of 8 µg/mL (≈ 33.7 µM). Besides, the IC50 with HL-60 [4] is 1.6 µM.
Turning to `CC(C)CC(=O)C1Oc2cc(Cc3ccccc3)[nH]c(=O)c2O1` (racemic), the MIC against Escherichia coli and in the assay with Bacillus subtilis [2] was greater than 128 µg/mL in each case. The MBC with Bacillus subtilis [3] is greater than 128 µg/mL. Also, the IC50 with A549 is greater than 100 µM; in the assay with HCT-116, greater than 100 µM; with HeLa, greater than 100 µM; in the assay on TE-8, greater than 100 µM; in the assay on HL-60 [4], greater than 50 µM; in the assay with Jurkat, greater than 50 µM. Further, the IC50 with HEK293 and in the assay with MRC5 was greater than 50 µM each time.
As to `CC(C)CC(=O)[C@@H]1O[C@@]12C(=O)C=C(Cc1ccccc1)NC2=O` (racemic), the results for the MIC against Escherichia coli and against Bacillus subtilis [2] were greater than 128 µg/mL and 128 µg/mL (≈ 408 µM), respectively. This compound gave an MBC with Bacillus subtilis [3] of 128 µg/mL (≈ 408 µM). Also, the IC50 in the assay on A549 was greater than 100 µM; in the assay on HCT-116, greater than 100 µM; in the assay on HeLa, greater than 100 µM; in the assay on TE-8, greater than 100 µM; with HL-60 [4], 37.3 µM; with Jurkat, greater than 50 µM. Besides, the IC50 in the assay on HEK293 and with MRC5 was greater than 50 µM throughout.
Turning to `Cc1cc2c(c(=O)[nH]1)OC(C(=O)CC(C)C)O2` (racemic), the minimal inhibitory concentration (MIC) against Escherichia coli and in the assay with Bacillus subtilis [2] was greater than 128 µg/mL in each case. The compound further had an MBC against Bacillus subtilis [3] greater than 128 µg/mL. Also, the half-inhibitory concentration (IC50) with A549 is greater than 100 µM; with HCT-116 it was greater than 100 µM; with HeLa it was greater than 100 µM; in the assay with TE-8, greater than 100 µM; in the assay with HL-60 [4], 19.9 µM; with Jurkat, greater than 50 µM. For the same compound, the IC50 in the assay with HEK293 and with MRC5 was greater than 50 µM each time.
With `O=C(N[C@H](CO)[C@H](O)c1ccc([N+](=O)[O-])cc1)C(Cl)Cl` [CHLORAMPHENICOL], the MIC against Bacillus subtilis [2] is 4 µg/mL (≈ 12.4 µM). Also, in the assay on Bacillus subtilis [3], the MBC came to 64 µg/mL (≈ 198 µM).
With `CC1=CC(=O)[C@]2(O1)C(=O)N[C@@](O)(CC(C)C)[C@@H]2O` (racemic), the MIC in the assay on Escherichia coli and in the assay with Bacillus subtilis [2] was greater than 128 µg/mL in each case. This compound displayed an MBC against Bacillus subtilis [3] greater than 128 µg/mL. Further, the IC50 is greater than 100 µM in the assay with A549; greater than 100 µM in the assay on HCT-116; greater than 100 µM in the assay with HeLa; greater than 100 µM in the assay on TE-8; greater than 50 µM with HL-60 [4]; greater than 50 µM in the assay on Jurkat. Also, the IC50 in the assay on HEK293 and in the assay on MRC5 was greater than 50 µM throughout.
